rCAG RNA binder – binders of r(CAG) RNA repeats, primary screen, biochemical, fluorescence. inhibition, % at 3 µM. r(CAG) RNA repeat, TO-PRO-1 dye displacement fluorescence. 370,000 compounds, 1.3% hits;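 active means inhibition above the plate cutoff, the mean of all test compounds on that plate plus 3 SD, cut at about 35% in these data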;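 further: 0% = DMSO alone and 100% = 100 µM mitoxantrone as full dye displacement; higher means more dye released from RNA so lower well fluorescence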
PRMT1 inh – PRMT1 methyltransferase inhibitors, primary screen, biochemical, fluorescence polarization. Protein arginine N-methyltransferase 1 (Homo sapiens), Q99873. 370,000 compounds, 1.3% hits. AID 652257, 2013. inhibition, % at 2.79 µM. recombinant PRMT1, activity-based probe fluorescence polarization;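 active means inhibition above about 21% made by adding two undisclosed values, limit read from the data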
mABHD4 FP – ABHD4 inhibitors, primary screen, biochemical, fluorescence polarization, mouse; inhibition, % at 8.92 µM; purified mABHD4, FP-Rh probe fluorescence polarization; 370,000 compounds, 0.54% hits; AID 720543, 2013; (Lyso)-N-acylphosphatidylethanolamine lipase (Mus musculus), Q8VD66;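 active means inhibition exceeding the mean over every tested compound plus 3 SD, cut at about 30% in these data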;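 further: 0% = plate median of compound wells and 100% = S159A mutant with DMSO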
Target sequence (Q8VD66 whole entry, looked up): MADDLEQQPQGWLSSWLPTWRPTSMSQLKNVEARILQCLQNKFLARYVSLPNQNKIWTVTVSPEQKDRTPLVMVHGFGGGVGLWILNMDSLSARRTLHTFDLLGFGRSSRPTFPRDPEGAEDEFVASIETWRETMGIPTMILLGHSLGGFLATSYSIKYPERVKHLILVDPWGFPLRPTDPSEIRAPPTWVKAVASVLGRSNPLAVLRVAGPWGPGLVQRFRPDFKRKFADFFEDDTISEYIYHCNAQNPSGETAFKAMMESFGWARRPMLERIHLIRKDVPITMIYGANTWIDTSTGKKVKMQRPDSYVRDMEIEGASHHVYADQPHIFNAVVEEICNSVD
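Assay system: mABHD4 protein; medium: HEPES pH 7.0, NaCl, Pluronic buffer; dosing: 8.92 µM, single dose; schedule: 45 min + 60 min at 25 °C; signal: FP readout, ex 525 nm / em 598 nm; read-out: normalized percent inhibition of probe labeling; repeats: single replicate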
SIAE primary – human SIAE inhibitors, primary screen, biochemical, fluorescence polarization, FP-Rh probe, 1536-well HTS; Sialate O-acetylesterase (Homo sapiens), Q9HAT2; SIAE FP-Rh probe binding; inhibition, % at 9.66 µM; 370,000 compounds, 0.69% hits;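 active means inhibition above a cutoff: mean of compounds within the control limits plus 3 SD of those, cut at about 17% in these data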;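 further: 0% = plate median of compound wells and 100% = probe without SIAE protein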
TCR-CD3 inh – inhibitors of human TCR-CD3 interaction, primary screen, biochemical, fluorescence, TAMRA-labeled TCR probe; inhibition, % at 9.4 µM; T-cell receptor (TCR); 360,000 compounds, 0.37% hits; in the data active means inhibition above about 19%;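 further: recombinant mutant TCR 2C K166C tagged with TAMRA read by polarization; 0% = receptor in buffer alone and 100% = receptor with positive control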
PRMT1 confirm – PRMT1 methyltransferase inhibitors, confirmation, biochemical, fluorescence polarization, triplicate | AID 687036, 2013 | recombinant His-PRMT1, activity-based probe fluorescence polarization | shares compounds with PRMT1 inh | inhibition, % at 2.79 µM | 3,300 compounds, 42% hits;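 active means mean inhibition across replicates above the hit cutoff derived for the earlier primary screen, cut at about 22% in these data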
mABHD4 conf – ABHD4 inhibitors, retest, confirmation, biochemical, fluorescence polarization, mouse | AID 720658, 2013 | inhibition, % at 8.92 µM | purified mABHD4, FP-Rh probe fluorescence polarization | shares compounds with mABHD4 FP | 1,800 compounds, 55% hits;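 active means mean inhibition across replicates above the hit cutoff set in the primary screen, cut at about 30% in these data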;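 further: 0% = wild-type ABHD4 with DMSO and 100% = catalytically dead S159A mutant with DMSO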
The depositor's hits bear a star; nt = no result given; + = active, no number. Hits are enriched below; roughly 3.3% of the tested compounds scored in any of these assays.

SMILES | rCAG RNA binder | PRMT1 inh | mABHD4 FP | SIAE primary | TCR-CD3 inh | PRMT1 confirm | mABHD4 conf
CCn1c(C)nc2cc(C(=O)N/N=C/c3ccc(O)c(O)c3O)ccc21 | 32 | 43* | 35* | 9 | 66* | 43* | 44*
COC(=O)[C@]12C[C@H](CC(=O)N3CCN(C(=O)C4CC4)CC3)C(=O)N(Cc3ccco3)C1=C[C@H](C(C)C)O[C@@H]2C1CC1 | 2 | 3 | 2 | 1 | nt | nt | nt
CCOc1cc(NC(=S)Nc2cccc(OC)c2)c(OCC)cc1NC(=O)C(C)C | 3 | 9 | 9 | -1 | -7 | nt | nt
C/C(=N\NC(=O)c1ccc(OC2OCCOC2Oc2ccc(C(=O)N/N=C(\C)c3ccncc3)cc2)cc1)c1ccncc1 (stereo unspecified) | 8 | 4 | 6 | -4 | 1 | nt | nt
Cc1cc(C)c([N+](=O)[O-])cc1-c1ccc(/C=N/c2c(-c3ccco3)nc3ccccn23)o1 | 18 | 49* | 52* | 11 | 6 | 4 | 10
Cc1[nH]c2ccccc2c1C1=CC(=O)C=CC1=O | 25 | 96* | 78* | 13 | 5 | 93* | 81*
COC(=O)[C@]12C[C@H](CC(=O)N3CCCC3)C(=O)N(Cc3cccc4ccccc34)C1=C[C@H](C1CCCC1)O[C@@H]2C | 7 | 1 | 1 | 11 | nt | nt | nt
OCC[C@@H]1C[C@H](O)[C@@H](O)[C@]2(OCc3cc(C(F)(F)F)ccc32)O1 | 2 | 0 | 2 | -1 | -1 | nt | nt
O=C(/C=C/c1ccc(-c2ccccc2[N+](=O)[O-])o1)c1ccccc1 | 20 | 28* | 32* | 12 | -3 | -2 | 11
Cc1cccc(/C=N/NC(=O)C(C)Nc2cccc3ccccc23)n1 (stereo unspecified) | 9 | 26* | 37* | 6 | -4 | 2 | 0
O=C1OC(/C(=C\Nc2cc(Cl)ccc2O)[N+](=O)[O-])c2ccccc21 (stereo unspecified) | 2 | 29* | 42* | 4 | -1 | 0 | 8
CCCCCC(=O)Nc1cc(S(=O)(=O)O)cc2cc(S(=O)(=O)O)cc(O)c12 | 43* | 45* | 49* | 11 | 16 | 57* | 64*
CCOc1cc(/C=C2\CCCc3c2nc2ccccc2c3C(=O)O)ccc1OC | -187 | 117* | 32* | 17 | 17 | 0 | 27
O=C(Cn1sc2ccccc2c1=O)Nc1ccc(F)cc1 | 2 | 91* | 14 | 8 | -2 | 91* | nt
CCOC(=O)c1csc(NC(=O)C2CCCN(S(=O)(=O)c3ccccc3)C2)n1 (stereo unspecified) | 3 | 5 | -18 | -4 | nt | nt | nt
O=c1ccc2[n+]([O-])c3ccc(O)cc3oc-2c1 | -9 | 119* | + | nt | nt | 69* | +
O=C(NCc1ccco1)C1CCCN(S(=O)(=O)c2ccc(F)cc2)C1 (stereo unspecified) | 4 | -2 | 0 | 1 | nt | nt | nt
Cn1c(N)nc2nc[nH]c2c1=S | 1 | -1 | -1 | 4 | -1 | nt | nt
COc1ccc(NC(=O)Nc2ccccc2OC)cc1 | -1 | 2 | -3 | 1 | 2 | nt | nt
O=S(=O)(Nc1cc(Sc2cccc3cccnc23)c(O)c2ccccc12)c1ccccc1 | -5 | 91* | 42* | 17 | 8 | 67* | 17
COc1ccccc1OCc1ccc(C(=O)NC(C)(C)C)o1 | 1 | 0 | 1 | -1 | -5 | nt | nt
O=C(O)CSc1cc(NS(=O)(=O)c2cccc([N+](=O)[O-])c2)c2ccccc2c1O | 27 | 62* | 41* | 11 | -5 | 95* | 34*
CCOC(=O)c1sc(N/N=C/c2ccccc2)nc1C | 7 | 17 | 4 | -5 | 4 | nt | nt
CCCCCCCCN1C(=O)[C@@H](CC(=O)NCc2ccccc2)C[C@@]2(C(=O)OC)C1=C[C@H](COCc1ccccc1)O[C@@H]2C | 8 | 3 | 2 | 0 | nt | nt | nt
